Screening data: PubChem, several laboratories
The sample as a whole holds a higher share of hits than the screen did.
TLR9-MyD88 inh: TLR9-MyD88 interaction inhibition. AID 504734. 340,000 tested, 0.21% active. Q9NR96+Q99836. inhibition, % at 4.98 µM. CHO BLA complementation TLR9-MyD88, CCF4 FRET ratio;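 active = inhibition above the mean over all tested compounds plus 3 SD, cut at about 21% in these data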;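 note: 0% = DMSO only wells and 100% = clavulanate BLA inhibitor control wells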
TLR4 MyD88 comp: blocks binding of human TLR4 to MyD88 | inhibition, % at 8.4 µM | HeLa CL3-4 TLR4/MyD88 BLA complementation, FRET ratio | O00206+Q99836 | 200,000 tested, 0.18% active; in the data active = inhibition above about 25%;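 note: 0% = vehicle and 100% = reference inhibitor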
UPR CHOP act: activators of apoptotic arm of unfolded protein response (CHOP). CHO-CHOP luciferase reporter, UPR activation, luminescence; percent of tunicamycin response over DMSO baseline. activation, % at 10 µM. 330,000 tested, 0.34% active. AID 449763;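 active = at 10 µM dose, activation of 40% or more, normalized to positive control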;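 note: 100% = tunicamycin at 10 µg/mL and 0% = DMSO alone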
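System: CHO-CHOP luciferase reporter cell line; amount: 500 cells/well; buffer or medium: F12 medium containing 10% fetal bovine serum; incubation: 6 h compound exposure at 37 °C after overnight seeding; measured by: luciferase luminescence after 10 min with Steady-Glo reagent; evaluation: % reporter activation, DMSO baseline versus tunicamycin full activation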
UPR XBP1 act: activators of adaptive arm of unfolded protein response (XBP1); CHO-XBP1 luciferase reporter, IRE1-XBP1 UPR activation, luminescence; percent of tunicamycin response, DMSO as zero; activation, % at 20 µM; 330,000 tested, 0.33% active; AID 463104;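 active = versus positive control, 20 µM dose yields 30% or more activation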;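 note: 100% = tunicamycin at 10 µg/mL and 0% = DMSO only wells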
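Material – CHO cell line with stable XBP1 luciferase reporter · Buffer or medium – F12 plus 10% FBS · Compound – single point, 20 µM final compound, 1% DMSO · Schedule – 16-18 h cell attachment at 37 °C, then 6 h compound exposure · Signal – Steady-Glo luminescence read · Benchmarks – high control tunicamycin 10 µg/mL final, low control DMSO vehicle only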
CHOP inhibitor: CHOP inhibition in unfolded protein response. inhibition, % at 10 µM. 220,000 tested, 3.8% active. CHO-K1 CHOP-promoter luciferase, tunicamycin-induced, 15-18 h;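 active = compounds that reduced the stress-induced luciferase reporter signal by more than about 70% of percent inhibition, limit read from the data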;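 note: 0% = tunicamycin plus vehicle and 100% = wells without tunicamycin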
NOD2-RIPK2 inh: blocks binding of human NOD2 to RIPK2; O43353; CHO BLA complementation NOD2-RIPK2, CCF4 ratio; inhibition, % at 4.98 µM; 360,000 tested, 0.38% active; AID 624267; in the data active = inhibition above about 21%;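 note: 0% = vehicle only and 100% = reference blocker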
Target sequence (O43353 whole entry, looked up): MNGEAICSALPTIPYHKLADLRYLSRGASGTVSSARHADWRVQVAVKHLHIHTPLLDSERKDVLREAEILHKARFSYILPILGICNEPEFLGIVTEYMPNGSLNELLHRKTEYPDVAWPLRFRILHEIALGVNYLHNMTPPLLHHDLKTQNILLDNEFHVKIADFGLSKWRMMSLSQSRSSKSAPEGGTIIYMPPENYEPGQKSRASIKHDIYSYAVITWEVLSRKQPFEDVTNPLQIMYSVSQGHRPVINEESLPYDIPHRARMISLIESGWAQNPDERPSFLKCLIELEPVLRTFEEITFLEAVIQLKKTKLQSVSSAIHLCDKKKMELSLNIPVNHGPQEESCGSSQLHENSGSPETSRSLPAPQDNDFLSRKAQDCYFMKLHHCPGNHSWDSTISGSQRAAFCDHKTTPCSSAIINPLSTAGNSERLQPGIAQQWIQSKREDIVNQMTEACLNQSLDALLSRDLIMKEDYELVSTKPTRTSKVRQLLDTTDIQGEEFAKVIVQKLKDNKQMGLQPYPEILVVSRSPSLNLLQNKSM
Active calls of the source: *.

How did CCCC(=O)NC(=S)Nc1cccc(Cl)c1N1CCCC1 do in these assays?
TLR9-MyD88 inh: -10.3; TLR4 MyD88 comp: -4.1; UPR CHOP act: -2.8; UPR XBP1 act: 2.7; CHOP inhibitor: 81.2*; NOD2-RIPK2 inh: -7.9

How did O=[N+]([O-])c1nn(-c2ccc3c(c2)OCCO3)n(O)c1=NCc1ccccc1Cl do in these assays?
TLR9-MyD88 inh: -4.0; TLR4 MyD88 comp: -1.7; UPR CHOP act: 2.9; UPR XBP1 act: -4.1; CHOP inhibitor: -12.5; NOD2-RIPK2 inh: -12.9

How did O=C1CCCCC1CCc1ccncc1 (stereo not given) do in these assays?
TLR9-MyD88 inh: -7.5; NOD2-RIPK2 inh: 11.8

Results for N/C(=N\OC(=O)COc1ccc2ccccc2c1Br)c1ccncc1 ?
TLR4 MyD88 comp: -11.6; UPR CHOP act: 3.1; UPR XBP1 act: 6.8; CHOP inhibitor: 9.2

How did O=S1(=O)C[C@H](N2CCC[C@@H]2CO)[C@@H](COCc2ccccc2)N1 do in these assays?
NOD2-RIPK2 inh: -4.7

What do the screens show for `Cc1cc(C)n(-c2nnc(C)n2/N=C/c2cc(Br)ccc2OCc2ccccc2)n1`?
TLR9-MyD88 inh: 1.8; TLR4 MyD88 comp: 3.9; UPR CHOP act: 2.9; UPR XBP1 act: 5.6; CHOP inhibitor: 91.8*; NOD2-RIPK2 inh: 5.5

What do the screens show for `Cc1ccc(C(C(=O)NCc2ccco2)N(C(=O)CNC(=O)c2cccs2)c2ccc(C)cc2)cc1` (stereo not given)?
TLR9-MyD88 inh: 2.9; TLR4 MyD88 comp: 3.1; UPR CHOP act: -1.6; UPR XBP1 act: -3.3; CHOP inhibitor: 24.4; NOD2-RIPK2 inh: -6.3

How did COc1cc(C2NCC(c3ccc(Cl)cc3Cl)c3c2[nH]c2ccccc32)cc(OC)c1OC (stereo not given) do in these assays?
TLR9-MyD88 inh: 2.2; TLR4 MyD88 comp: -1.7; UPR CHOP act: 5.3; UPR XBP1 act: -2.0; CHOP inhibitor: 76.6*; NOD2-RIPK2 inh: -4.2

How did C[C@@H](NC(=O)c1ncn2c1c(=O)[nH]c1ccc(Br)cc12)c1ccccc1 do in these assays?
TLR9-MyD88 inh: -3.2; NOD2-RIPK2 inh: 4.4

Results for O=C(COc1ccc(S(=O)(=O)N2CCCC2)cc1)N1CCCCC1 ?
TLR9-MyD88 inh: 6.3; UPR CHOP act: 3.5; UPR XBP1 act: -1.9; NOD2-RIPK2 inh: -8.4

How did CCN(CC)S(=O)(=O)c1cccc(C(=O)N/N=C/c2ccc(O)c(O)c2O)c1 do in these assays?
TLR9-MyD88 inh: 7.7; TLR4 MyD88 comp: 6.4; CHOP inhibitor: 57.5; NOD2-RIPK2 inh: 6.5

How did CCCCc1nc(NCC2CCCO2)c(C#N)c2c1COC(C)(C)C2 (stereo not given) do in these assays?
TLR9-MyD88 inh: 6.4; TLR4 MyD88 comp: -4.9; UPR CHOP act: -2.5; UPR XBP1 act: -4.5; CHOP inhibitor: 86.3*; NOD2-RIPK2 inh: 6.6

What do the screens show for `O=C(Nc1nccs1)c1c(O)c2cccc3c2n(c1=O)CCC3`?
TLR4 MyD88 comp: -3.0; UPR CHOP act: 13.0; UPR XBP1 act: 3.2; CHOP inhibitor: 107.9*

What do the screens show for `COc1ccc(N=Nc2[nH]c3ccc(C)cc3c2O)cc1`?
TLR9-MyD88 inh: -8.5; TLR4 MyD88 comp: -3.0; UPR CHOP act: 2.0; UPR XBP1 act: 1.1; CHOP inhibitor: 90.7*; NOD2-RIPK2 inh: -10.8

What do the screens show for `COc1ccc(-n2sc3c(c2=S)-c2cc(OC)ccc2NC3(C)C)cc1`?
TLR9-MyD88 inh: 0.6; TLR4 MyD88 comp: 7.9; UPR CHOP act: -0.4; UPR XBP1 act: 1.3; CHOP inhibitor: 91.1*; NOD2-RIPK2 inh: -3.9

What do the screens show for `Cc1cc(OCC(=O)OCC(=O)NC2CCS(=O)(=O)C2)ccc1Cl` (stereo not given)?
TLR9-MyD88 inh: 1.5; NOD2-RIPK2 inh: -3.2

Results for COc1ccc(-c2nc(SC)n(C(=O)c3ccco3)n2)cc1 ?
TLR9-MyD88 inh: 8.2; TLR4 MyD88 comp: 6.1; UPR CHOP act: 5.1; UPR XBP1 act: -1.3; CHOP inhibitor: 72.2*; NOD2-RIPK2 inh: -4.3

What do the screens show for `O=C(CC(NC(=O)c1ccccc1)c1ccccc1)NCc1ccccc1` (stereo not given)?
TLR9-MyD88 inh: -4.4; UPR CHOP act: -0.5; UPR XBP1 act: -2.0; NOD2-RIPK2 inh: -10.1

What do the screens show for `O=C(/C=C/c1ccccc1)NCCSc1ccc(Cl)cc1`?
TLR9-MyD88 inh: 5.2; TLR4 MyD88 comp: 9.3; UPR CHOP act: -3.9; UPR XBP1 act: -1.8; CHOP inhibitor: 77.4*; NOD2-RIPK2 inh: 9.3

Results for Cc1ccc(Cn2c(=O)cc(C(=O)O)c3ccccc32)cc1 ?
TLR9-MyD88 inh: -5.2; TLR4 MyD88 comp: -9.2; UPR CHOP act: 0.1; UPR XBP1 act: -2.4; CHOP inhibitor: 18.8; NOD2-RIPK2 inh: -3.2

Results for CC(C)(C)C1CCC2(CC1)C(C#N)=C(SCC(=O)NC1CCCCC1)NC(=O)C2C#N (stereo not given) ?
TLR9-MyD88 inh: -2.3; TLR4 MyD88 comp: -8.3; UPR CHOP act: -2.8; UPR XBP1 act: 1.1; CHOP inhibitor: 81.2*; NOD2-RIPK2 inh: -8.9

What do the screens show for `CC(=O)N1CCN(c2ccc(NC(=S)NC(=O)COc3ccc(C(C)(C)C)cc3)cc2)CC1`?
TLR9-MyD88 inh: 3.2; TLR4 MyD88 comp: -7.8; UPR CHOP act: 6.8; UPR XBP1 act: -1.4; CHOP inhibitor: 76.3*; NOD2-RIPK2 inh: -5.5

What do the screens show for `O=C(Nc1cccc([N+](=O)[O-])c1)c1cccc(C(=O)Nc2cccc([N+](=O)[O-])c2)c1`?
TLR9-MyD88 inh: -1.8; UPR CHOP act: 20.3; UPR XBP1 act: 12.8; CHOP inhibitor: -23.8; NOD2-RIPK2 inh: -3.0

Results for Cn1c2c(c(=O)n(C)c1=O)C(C(F)(F)F)(C(F)(F)F)N=C(c1ccc(Cl)cc1)N2 ?
TLR9-MyD88 inh: -1.9; TLR4 MyD88 comp: 5.2; UPR CHOP act: 15.1; UPR XBP1 act: 7.5; CHOP inhibitor: 76.9*; NOD2-RIPK2 inh: 10.3

How did Cc1ccc(C)c(S(=O)(=O)NC(C)C(=O)Nc2ccc(-c3nc4ccccc4s3)cc2)c1 (stereo not given) do in these assays?
TLR9-MyD88 inh: -9.0; TLR4 MyD88 comp: -4.1; UPR CHOP act: 4.0; UPR XBP1 act: 1.3; CHOP inhibitor: 80.0*; NOD2-RIPK2 inh: 1.1

How did O=S1(=O)N=C(Nc2ccc(S(=O)(=O)N3CCCCC3)cc2)c2ccccc21 do in these assays?
TLR9-MyD88 inh: 7.2; TLR4 MyD88 comp: 11.6; UPR CHOP act: -1.2; UPR XBP1 act: -5.3; CHOP inhibitor: 92.0*; NOD2-RIPK2 inh: 2.6

What do the screens show for `CCc1c(C#N)c(SCCC(=O)Nc2ccc(F)cc2)nc2c1C(=O)CC(C)(C)C2`?
TLR9-MyD88 inh: -3.5; TLR4 MyD88 comp: -2.3; UPR CHOP act: 0.4; UPR XBP1 act: -3.3; CHOP inhibitor: 87.8*; NOD2-RIPK2 inh: -1.6

How did CCC(C)(C)C1CCC2(CC1)NC(=O)N(CC(=O)N1CCN(c3ccccc3OC)CC1)C2=O (stereo not given) do in these assays?
TLR9-MyD88 inh: -2.4; NOD2-RIPK2 inh: -6.7
